The text below walks through data of ChEMBL document CHEMBL1641438, “In vitro efficacy of 7-benzylamino-1-isoquinolinamines against Plasmodium falciparum related to the efficacy of chalcones” (Bioorg Med Chem Lett, 2011).

In general, IC50 refers to the concentration that inhibits the measured activity by half.

Experiment [1] relates to Plasmodium falciparum. Put plainly: Antimalarial activity against mefloquine-resistant, chloroquine-sensitive Plasmodium falciparum D6 assessed as inhibition of [3H]hypoxanthine uptake. In kind it is functional, organism-based.
Experiment [2] relates to Plasmodium falciparum. Put plainly: Antimalarial activity against multidrug-resistant Plasmodium falciparum TM91C235 assessed as inhibition of [3H]hypoxanthine uptake. Type of experiment: functional, organism-based.
In experiment [3] the test system is Plasmodium falciparum. Put plainly: Antimalarial activity against chloroquine-resistant, mefloquine-sensitive Plasmodium falciparum W2 assessed as inhibition of [3H]hypoxanthine uptake. Type of experiment: functional, organism-based.
The test system of experiment [4] is Plasmodium falciparum. Put plainly: Resistance index, ratio of IC50 for Plasmodium falciparum multidrug-resistant TM91C235 to IC50 for mefloquine-resistant, chloroquine-sensitive Plasmodium falciparum D6. Type of experiment: functional.
The subject of experiment [5] is Plasmodium falciparum. Put plainly: Resistance index, ratio of IC50 for chloroquine-resistant, mefloquine-sensitive Plasmodium falciparum W2 to IC50 for mefloquine-resistant, chloroquine-sensitive Plasmodium falciparum D6. In kind it is functional.
In experiment [6] the test system is Plasmodium falciparum. Put plainly: Antimalarial activity against mefloquine-resistant, chloroquine-sensitive Plasmodium falciparum D6 assessed as inhibition of [3H]hypoxanthine uptake in presence of 1 mM folinic acid. In kind it is functional, organism-based. A digest of the protocol: (§1)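 Folinic acid reversal assay, adapted from a folic acid reversal method and run in normal plasma, to rule out DHFR inhibition. Parasite growth inhibition (IC50) is measured with 1 mM folinic acid present and compared with the IC50 obtained without folinic acid.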

The test system of experiment [7] is Plasmodium falciparum. Put plainly: Antimalarial activity against multidrug-resistant Plasmodium falciparum TM91C235 assessed as inhibition of [3H]hypoxanthine uptake in presence of 1 mM folinic acid. In kind it is functional, organism-based. The procedure, abridged:
as §1

The source made the active and inactive calls. The rule behind the calls is not given here.

Regarding `Cl.Cl.Cl.Nc1nccc2ccc(NCc3ccc(Cl)cc3)cc12`, the results for the half-maximal inhibitory concentration (IC50) with Plasmodium falciparum [1], in the experiment on Plasmodium falciparum [2] and with Plasmodium falciparum [3] were 73.6 nM, 205 nM and 417 nM, respectively. Further, the figures for the “Ratio IC50” value with Plasmodium falciparum [4] and in the experiment on Plasmodium falciparum [5] were 2.78 and 5.67, respectively. Further, the result in the experiment with Plasmodium falciparum [6] and in the experiment with Plasmodium falciparum [7] was Active.
As to `Cl.Cl.Nc1nccc2ccc(NCc3cccc(Br)c3)cc12`, the IC50 is 103 nM in the experiment on Plasmodium falciparum [1], 142 nM in the experiment with Plasmodium falciparum [2] and 421 nM with Plasmodium falciparum [3]. The results for the “Ratio IC50” value in the experiment on Plasmodium falciparum [4] and with Plasmodium falciparum [5] were 1.38 and 4.09, respectively.
In the case of `CCc1nc(N)nc(N)c1-c1ccc(Cl)cc1`, the outcome with Plasmodium falciparum [6] and in the experiment with Plasmodium falciparum [7] was inactive.
As for `Cl.Cl.Nc1nccc2ccc(NCc3ccccc3)cc12`, the IC50 in the experiment on Plasmodium falciparum [1] was found to be 212 nM; in the experiment with Plasmodium falciparum [2], 486 nM; in the experiment with Plasmodium falciparum [3] it was 1400 nM. The entries for the “Ratio IC50” value with Plasmodium falciparum [4] and with Plasmodium falciparum [5] were 2.29 and 6.59, respectively.
In the same order, the values of `Nc1nc(N)c2cc(NCc3cccc(Br)c3)ccc2n1` are below 0.142 nM, 20.8 nM, 2.08 nM, 147 and 14.6.
For `Cl.Cl.Nc1nccc2ccc(NCc3cccc(C(F)(F)F)c3)cc12`, the IC50 was 50.1 nM with Plasmodium falciparum [1], 71.9 nM with Plasmodium falciparum [2] and 260 nM in the experiment with Plasmodium falciparum [3]. In addition, the “Ratio IC50” value is listed as 1.44 in the experiment on Plasmodium falciparum [4] and 5.2 in the experiment on Plasmodium falciparum [5].
`OC(c1cc(C(F)(F)F)nc2c(C(F)(F)F)cccc12)C1CCCCN1` (configuration not stated) [MEFLOQUINE]: the values for the IC50 with Plasmodium falciparum [1] and in the experiment on Plasmodium falciparum [2] were 20.1 nM and 37.4 nM, respectively. Besides, the results for the “Ratio IC50” value in the experiment on Plasmodium falciparum [4] and with Plasmodium falciparum [5] were 1.85 and 0.289, respectively.
On to `Cl.Cl.Cl.Cl.Nc1nccc2ccc(NCc3ccc(Cl)c(Cl)c3)cc12`, for which the IC50 came out at 69.1 nM in the experiment with Plasmodium falciparum [1], 111 nM in the experiment on Plasmodium falciparum [2] and 455 nM with Plasmodium falciparum [3]. The “Ratio IC50” value was 1.6 in the experiment on Plasmodium falciparum [4] and 6.58 in the experiment on Plasmodium falciparum [5].
For `Cl.Cl.Cl.Nc1nccc2ccc(NCc3cccc(Cl)c3)cc12`, the half-inhibitory concentration (IC50) in the experiment on Plasmodium falciparum [1] was found to be 64.8 nM; in the experiment with Plasmodium falciparum [2], 158 nM; in the experiment with Plasmodium falciparum [3], 359 nM. Besides, the “Ratio IC50” value with Plasmodium falciparum [4] is reported as 2.44; in the experiment with Plasmodium falciparum [5], 5.55. The outcome with Plasmodium falciparum [6] and with Plasmodium falciparum [7] was Active.
With `CCN(CC)CCCC(C)Nc1ccnc2cc(Cl)ccc12` (configuration not stated), the outcome in the experiment with Plasmodium falciparum [6] and in the experiment on Plasmodium falciparum [7] was Active.
